Bioassay records: PubChem, Sanford-Burnham Center for Chemical Genomics
SENP8 block-1: SENP8 protease inhibitors, primary screen, biochemical, luminescence; 1.2% of 330,000 active; purified SENP8, Z-RLRGG-aminoluciferin cleavage; Sentrin-specific protease 8 (Homo sapiens), Q96LD8; AID 2540, 2010; inhibition, % at 10 µM; in the data active = inhibition above about 50%
SENP7 block: SENP7 protease inhibitors, primary screen, biochemical, luminescence, uHTS; AID 434973, 2010; inhibition, % at 5 µM; recombinant SENP7, Z-RLRGG-aminoluciferin luminescence, 40 min; 1.5% of 330,000 active;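 active = inhibition above about 50% at the single test dose, limit read from the data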;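 also: plate controls were DMSO with enzyme for no effect and no enzyme buffer wells for full effect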
Target sequence (Q9BQF6 706-1050 limits assumed): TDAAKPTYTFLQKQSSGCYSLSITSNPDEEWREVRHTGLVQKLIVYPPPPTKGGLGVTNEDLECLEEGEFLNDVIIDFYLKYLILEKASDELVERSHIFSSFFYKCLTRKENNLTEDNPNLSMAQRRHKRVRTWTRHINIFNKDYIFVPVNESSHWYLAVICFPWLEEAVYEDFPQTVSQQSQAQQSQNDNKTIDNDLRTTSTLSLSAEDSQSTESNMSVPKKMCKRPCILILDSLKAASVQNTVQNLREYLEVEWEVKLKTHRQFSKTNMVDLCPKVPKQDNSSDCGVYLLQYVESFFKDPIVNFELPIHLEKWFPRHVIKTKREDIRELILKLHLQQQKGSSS
SENP8 block-2: human SENP8 protease inhibitors, primary screen, biochemical, fluorescence, Nedd8 protein substrate, uHTS | recombinant SENP8 | 0.64% of 360,000 active | Sentrin-specific protease 8 (Homo sapiens), Q96LD8 | inhibition, % at 20 µM; in the data active = inhibition mostly above about 40%, no sharp cut-off; inactive = mostly below about 27%
UBC13 inh: UBC13 polyubiquitin chain formation inhibitors, primary screen, biochemical, TR-FRET, uHTS; inhibition, % at 20 µM; 0.47% of 330,000 active; AID 485273, 2010; in the data active = inhibition above about 45%, passing the limit was not always enough
Apaf1 inhib: inhibitors of human Apaf-1 apoptosome, primary screen, biochemical, DEVD-Rh110 fluorescence, uHTS. Apoptotic protease-activating factor 1 (Homo sapiens), O14727. reconstituted apoptosome caspase-3 activity. inhibition, % at 20 µM. 0.71% of 330,000 active; active = inhibition of at least 40% at 20 µM;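 also: plate controls were DMSO wells for no effect and DEVD-CHO caspase inhibitor wells for full effect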
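Assay system: Apoptosome proteins | Medium: pH 7.5 Hepes buffer with CHAPS, BSA, DTT | Also added: Cytochrome c and DEVD-Rh110 substrate | Times: 30 min plus 50 min, RT | Detection: Rhodamine 110 fluorescence at Ex 480/Em 540 nm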
SENP6 inh: SENP6 protease inhibitors, primary screen, biochemical, luminescence, uHTS; Sentrin-specific protease 6 (Homo sapiens), Q9GZR1; Recombinant SENP6 catalytic domain, aminoluciferin luminescence; inhibition, % at 10 µM; 1.8% of 330,000 active; AID 2599, 2010;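 active = inhibition above about 50% at the single tested dose, limit read from the data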;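 also: plate controls were DMSO wells with enzyme for no effect and DMSO wells lacking enzyme for full effect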
SENP8 confirm: SENP8 protease inhibitors, retest, confirmation, biochemical, luminescence, single concentration | shares compounds with SENP7 block | Recombinant SENP8, Z-RLRGG-aminoluciferin luminescence, 60 min | inhibition, % at 12.5 µM | 40% of 6,200 active | AID 488912, 2010;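 active = mean inhibition across replicates above about 50%, limit read from the data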
SENP6 conf: SENP6 protease inhibitors, confirmation, biochemical, luminescence, single concentration; shares compounds with SENP7 block; recombinant SENP6, Z-RLRGG-aminoluciferin luminescence; inhibition, % at 12.5 µM; 58% of 6,200 active; AID 488915, 2010
SENP7 confirm: SENP7 protease inhibitors, retest, confirmation, biochemical, luminescence, single concentration; 69% of 6,200 active; inhibition, % at 12.5 µM; recombinant SENP7, Z-RLRGG-aminoluciferin luminescence, 40 min; shares compounds with SENP7 block
Casp3 select: caspase-3 protease inhibitors, confirmation, selectivity assay for SENP inhibitor project, biochemical, single concentration; shares compounds with SENP7 block; purified caspase-3, Z-DEVD-aminoluciferin luminescence, 60 min; inhibition, % at 12.5 µM; 60% of 6,200 active; AID 488918, 2010;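 active = mean inhibition above about 50%, limit read from the data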;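 also: plate controls were enzyme with DMSO for no effect and wells without caspase-3 for full effect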
Target sequence (P42574 28-227 limits assumed): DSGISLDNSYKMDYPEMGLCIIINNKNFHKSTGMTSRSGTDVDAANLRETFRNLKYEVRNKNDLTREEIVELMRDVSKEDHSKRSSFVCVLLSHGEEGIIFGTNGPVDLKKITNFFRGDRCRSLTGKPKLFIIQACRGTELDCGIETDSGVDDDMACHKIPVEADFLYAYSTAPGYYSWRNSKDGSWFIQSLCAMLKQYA
SENP luc ctr: interferes with luciferase luminescence in SENP counter-screen. AID 488919. inhibition, % at 12.5 µM. 39% of 6,200 active. Pre-incubated SENP8/Z-RLRGG-aminoluciferin, luciferase luminescence interference. shares compounds with SENP7 block;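 active = mean inhibition above about 50% when retested at one dose, limit read from the data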;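 also: plate controls were DMSO wells with completed reaction for no effect and substrate without enzyme for full effect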
Active calls of the source: *; i = inactive; u = inconclusive; x = not tested or not shown. The list is not random: actives were taken first. Their share in the collection is about 3.1%.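 The calls were made as follows, unless noted: active = mean inhibition above about 50% in the one-dose retest (limit read from the data); inactive = the rest.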

SMILES	SENP8 block-1	SENP7 block	SENP8 block-2	UBC13 inh	Apaf1 inhib	SENP6 inh	SENP8 confirm	SENP6 conf	SENP7 confirm	Casp3 select	SENP luc ctr
C/C=C(\C)C(=O)NCCN1C2=NC[C@@H](C)N2C[C@@H]1Cc1ccc(OC)cc1	-18	-12	13	4	6	-13	x	x	x	x	x
Cc1ccc(C(=O)Nc2nnc(-c3ccco3)o2)cc1	-5	44	28	-18	-2	44	x	x	x	x	x
N#C/C(=N/Nc1ccccc1[N+](=O)[O-])C(N)=S	-11	12	45*	u	-40	-13	x	x	x	x	x
CCCN1CCN(C(=O)c2cc3c(s2)-c2ccccc2OC3)CC1	65*	56*	-424	61*	14	71*	80*	80*	92*	84*	79*
COc1cc2sc3cc(NCc4ccc(C)o4)ccc3c(=O)c2cc1OC	81*	87*	i	3	16	-23	-9	56*	88*	80*	62*
CCc1cc2c(=O)c(-c3ccc4c(c3)OCCO4)coc2cc1OC(=O)c1ccco1	1	73*	-7	11	3	25	-11	-5	0	18	5
O=C(Nc1ccccc1Cl)c1cc(C2CCCN(C(=O)c3cccs3)C2)on1 (stereo not drawn)	x	x	19	x	x	x	x	x	x	x	x
Cc1ccc(-c2csc(N3C(=N)SCC3=O)n2)cc1	51*	71*	x	4	-23	0	2	13	10	16	8
O=C(Nc1ccc(C(=O)N2CCOCC2)cc1)Nc1cccc(Cl)c1	40	57*	-3	-2	7	69*	60*	58*	85*	61*	63*
CC(C)Cc1nc2sc3c(c2c(=O)n1N)CC(C(C)C)OC3 (stereo not drawn)	3	8	4	0	5	-8	x	x	x	x	x
COc1ccc(NC(C)C(=O)N/N=C/c2ccccc2OCc2ccc(Br)cc2)cc1 (stereo not drawn)	9	5	28	-10	9	16	x	x	x	x	x
CC1=CC(c2ccccc2)=Nc2ccc(C)cc2N1	46	8	-34	-11	-3	60*	55*	28	66*	81*	80*
COCCn1c(C)cc(C(=O)CSc2nnc(C)s2)c1C	10	50*	19	6	5	46	41	38	80*	81*	56*
CO[C@@H]1CN(C)C(=O)c2ccc(NC(=O)c3ccccc3F)cc2OC[C@@H](C)N(CC2CCOCC2)C[C@@H]1C	x	x	19	x	x	x	x	x	x	x	x
CCOC(=O)c1ccc(OCC(=O)c2ccc(O)cc2O)cc1	33	20	-4	-11	4	55*	26	26	64*	66*	30
Cc1cc(NC(=O)c2cc(-c3cccs3)on2)no1	-1	7	4	3	-20	-5	x	x	x	x	x
COc1ccc(NC(=O)C(NS(=O)(=O)c2ccc3c(c2)CCCN3C(C)=O)C(C)C)c(OC)c1 (stereo not drawn)	1	102*	29	2	6	-4	-25	-10	1	-2	-5
CNC(=O)c1ccccc1NC(=O)c1cccc(S(=O)(=O)N2CCCCC2)c1	1	-4	24	17	-15	4	x	x	x	x	x
N#Cc1c(N)nc(N2CCCC2)c(C#N)c1-c1ccc(Cl)cc1	6	3	-43	24	12	-4	x	x	x	x	x
Nc1ccc2oc(-c3ccccc3Cl)nc2c1	68*	77*	-240	-12	-7	91*	90*	90*	99*	87*	80*
COc1ccc2c(=O)c(-c3ccc4c(c3)OCO4)coc2c1	84*	96*	15	11	11	88*	56*	87*	64*	77*	16
Cc1ccc(C(=O)Nc2ccccc2-c2ccccc2)o1	5	7	6	3	0	-9	x	x	x	x	x
COc1ccc(NC(=O)Nc2ccc(F)cc2F)c(C)c1	1	4	18	5	-1	-3	x	x	x	x	x
C/C(=N\OC(=O)c1ccc(F)cc1)c1sc(-c2ccccc2)nc1C	-7	4	-18	-3	-6	-10	x	x	x	x	x
CN=c1scc(-c2ccc(F)cc2)n1/N=C/c1ccc(O)c(O)c1	46	12	-31	0	12	62*	75*	72*	86*	39	60*
SMILES	SENP8 block-1	SENP7 block	SENP8 block-2	UBC13 inh	Apaf1 inhib	SENP6 inh	SENP8 confirm	SENP6 conf	SENP7 confirm	Casp3 select	SENP luc ctr
CSc1cccc(NC(=O)Nc2ccc(Cl)cc2)c1	-1	0	23	6	8	-19	x	x	x	x	x
Clc1ccc(-c2csc(-c3ccno3)n2)cc1	20	58*	-23	-6	-20	44	-5	10	36	35	9
O=C(c1ccc(CNS(=O)(=O)c2ccc(F)cc2)cc1)N1CCCCCC1	x	x	13	x	x	x	x	x	x	x	x
Cc1ccc(-c2nnc(-c3ccc4c(c3)OCO4)o2)cc1	29	83*	-385	8	-8	47	9	16	17	46	5
Oc1ccccc1/C=N/N1CCN(c2ccccn2)CC1	-12	5	8	-3	-7	1	x	x	x	x	x
C/C(=N\OC(=O)c1ccc(F)cc1)c1sc(-c2ccc(Cl)cc2)nc1C	-1	3	-413	38	5	-20	x	x	x	x	x
Clc1ccc(CSc2nnc(-c3ccccn3)n2Cc2ccco2)cc1Cl	x	x	-262	x	x	x	x	x	x	x	x
COc1ccc(C(C)=O)cc1CN1C(=O)C(C)ON=C1c1ccccn1 (stereo not drawn)	x	x	-3	x	x	x	x	x	x	x	x
CCOC(=O)c1cc2c(=O)c3ccccc3oc2nc1C	44	58*	7	-6	2	58*	42	43	67*	74*	19
Cc1ccc(N2C(=O)c3ccccc3C2=O)cc1Cl	20	51*	19	4	10	35	8	11	3	19	-3
CC1(C)N=C(N)N=C(N)N1c1ccc(CCCCc2ccccc2)cc1	x	x	12	x	x	x	x	x	x	x	x
COC1=Nc2ccccc2/C=C\c2ccccc21	x	x	3	x	x	x	x	x	x	x	x
